According to ChEMBL document CHEMBL4765317, “Novel bacterial topoisomerase inhibitors derived from isomannide” (Eur J Med Chem, 2020):
In brackets after ≈: the same amount, converted by molar mass.

Assays:
Cytochrome P450 3A4 = Cytochrome P450 3A4 (Homo sapiens, UniProt P08684); test: Inhibition of human liver microsome CYP3A4 in presence of NADPH incubated for 10 to 30 mins by LC-MS-MS analysis; format: ADME, microsomes
[1] = Inhibition of Staphylococcus aureus topoisomerase IV using kDNA as substrate incubated for 30 mins by gel electrophoresis analysis; conditions: read-out: IC50
Streptococcus pneumoniae = test: Antibacterial activity against penicillin-susceptible Streptococcus pneumoniae LSI-4234 assessed as reduction in bacterial growth by CLSI based broth microdilution method; format: functional
[2] = molecular target: Sodium-dependent dopamine transporter (Homo sapiens) (UniProt Q01959); test: Inhibition of recombinant human full length Dopamine transporter expressed in CHO-S cells at 100 uM in presence of [125I]-RTI-55 incubated for 180 mins by scintillation counting method relative to control; format: cell-based
Method in brief: (§1)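 Off-target screen against a panel of 44 receptors, enzymes and transporters, run in duplicate at a single 100 µM concentration. Results are given as % inhibition. No concentration-response follow-up was done.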

Staphylococcus aureus [3] = test: Antibacterial activity against Staphylococcus aureus USA300 assessed as reduction in bacterial growth by CLSI based broth microdilution method; format: functional
Nav1.5 (late current) [4] = molecular target: T1, Nav1.5 (late current) (Homo sapiens, UniProt Q14524); test: Inhibition of recombinant human Nav1.5 late expressed in human HEK293 cells late at 3 uM in presence of ATXII by automated Qpatch clamp assay relative to control; format: ADME, cell-based; conditions: HEK293 cells expressing recombinant human Nav1.5
T1 sequence (Q14524 whole entry): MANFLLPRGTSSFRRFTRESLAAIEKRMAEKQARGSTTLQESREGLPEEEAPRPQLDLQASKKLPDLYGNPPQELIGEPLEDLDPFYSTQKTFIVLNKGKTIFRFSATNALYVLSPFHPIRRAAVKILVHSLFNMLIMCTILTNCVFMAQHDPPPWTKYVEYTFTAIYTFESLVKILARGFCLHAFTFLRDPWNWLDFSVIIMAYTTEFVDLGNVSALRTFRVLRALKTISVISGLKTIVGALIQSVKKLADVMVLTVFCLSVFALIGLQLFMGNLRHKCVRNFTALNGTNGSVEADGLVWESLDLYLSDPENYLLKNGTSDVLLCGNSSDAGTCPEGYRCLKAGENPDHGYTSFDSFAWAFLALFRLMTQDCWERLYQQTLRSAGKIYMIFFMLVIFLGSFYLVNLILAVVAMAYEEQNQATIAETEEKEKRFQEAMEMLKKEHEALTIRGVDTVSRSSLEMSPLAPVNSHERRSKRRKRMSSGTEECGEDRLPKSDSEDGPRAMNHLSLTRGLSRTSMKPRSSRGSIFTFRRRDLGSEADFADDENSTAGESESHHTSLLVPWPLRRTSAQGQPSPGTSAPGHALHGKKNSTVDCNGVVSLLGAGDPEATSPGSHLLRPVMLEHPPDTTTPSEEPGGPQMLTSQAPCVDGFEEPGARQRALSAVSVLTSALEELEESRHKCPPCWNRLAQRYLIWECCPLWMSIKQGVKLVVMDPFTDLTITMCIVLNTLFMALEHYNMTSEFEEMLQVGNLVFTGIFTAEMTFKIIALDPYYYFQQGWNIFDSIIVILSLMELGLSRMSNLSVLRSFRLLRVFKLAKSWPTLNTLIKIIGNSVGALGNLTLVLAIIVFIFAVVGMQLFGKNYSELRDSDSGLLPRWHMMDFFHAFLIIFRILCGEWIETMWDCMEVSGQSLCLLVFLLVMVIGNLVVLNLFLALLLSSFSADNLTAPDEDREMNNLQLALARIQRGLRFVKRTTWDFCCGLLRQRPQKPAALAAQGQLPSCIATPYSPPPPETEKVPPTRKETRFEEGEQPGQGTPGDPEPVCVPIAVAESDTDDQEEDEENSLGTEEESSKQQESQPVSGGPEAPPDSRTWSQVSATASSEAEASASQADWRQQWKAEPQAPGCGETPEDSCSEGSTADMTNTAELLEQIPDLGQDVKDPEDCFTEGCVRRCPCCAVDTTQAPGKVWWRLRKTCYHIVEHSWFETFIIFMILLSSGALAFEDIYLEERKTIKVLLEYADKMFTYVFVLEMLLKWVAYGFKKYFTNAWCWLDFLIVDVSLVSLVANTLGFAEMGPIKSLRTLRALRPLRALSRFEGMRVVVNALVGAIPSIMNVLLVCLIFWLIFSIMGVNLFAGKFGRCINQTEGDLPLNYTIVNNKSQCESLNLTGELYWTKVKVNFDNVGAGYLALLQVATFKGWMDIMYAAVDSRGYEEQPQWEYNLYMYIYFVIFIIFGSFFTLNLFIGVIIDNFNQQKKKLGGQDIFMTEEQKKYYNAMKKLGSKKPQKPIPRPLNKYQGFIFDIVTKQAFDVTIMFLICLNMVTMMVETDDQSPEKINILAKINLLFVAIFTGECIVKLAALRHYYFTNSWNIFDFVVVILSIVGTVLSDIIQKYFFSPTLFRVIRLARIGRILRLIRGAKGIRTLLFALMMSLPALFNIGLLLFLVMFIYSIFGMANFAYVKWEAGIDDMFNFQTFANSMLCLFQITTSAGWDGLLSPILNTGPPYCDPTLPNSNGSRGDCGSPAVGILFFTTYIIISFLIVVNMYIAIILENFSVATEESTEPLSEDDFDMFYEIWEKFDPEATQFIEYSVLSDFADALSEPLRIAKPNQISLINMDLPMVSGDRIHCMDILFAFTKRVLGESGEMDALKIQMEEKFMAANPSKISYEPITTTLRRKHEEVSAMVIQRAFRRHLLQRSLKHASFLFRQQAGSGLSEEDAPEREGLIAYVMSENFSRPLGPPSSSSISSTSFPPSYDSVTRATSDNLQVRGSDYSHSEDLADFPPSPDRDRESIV
Method in brief: (§2)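 Part of an eight-assay CiPA panel run on a QPatch HT automated patch clamp at 3, 30 and 100 µM, in duplicate. The test compound came from a 30 mM DMSO stock. Data were filtered for seal quality, seal drop and current amplitude, and reported as mean percent inhibition.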

[5] = molecular target: T2, Sodium channel protein type 5 subunit alpha (Homo sapiens, UniProt Q14524); test: Activation of recombinant human Nav1.5 late expressed in human HEK293 cells assessed as activation of late current at 100 uM by automated Qpatch clamp assay relative to control; format: ADME, cell-based; conditions: hek293, 100 µM
T2 sequence (Q14524 whole entry): as above
Method in brief: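 Part of an eight-assay CiPA cardiac ion channel panel run in duplicate on a QPatch HT automated patch-clamp system. Compound was prepared as a 30 mM DMSO stock and tested at 3, 30 and 100 µM. Recordings were filtered for seal quality, seal drop and current amplitude, and results are reported as mean percent values.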

[6] = Cytotoxicity against human HepaRG assessed as reduction in cell viability at 0.01 uM incubated for 24 hrs by Cell-Titer Glo assay; format: cell-based; conditions: HepaRG cells, read-out: INH
Method in brief: (§3)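 ATP-based viability read-out in HepaRG cells over a five-point concentration series (0.01, 0.1, 1, 10, 100 µM). Results are given as % cytotoxicity at each concentration.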

Nav1.5 (late current) [7] = molecular target: T1, Nav1.5 (late current); test: Inhibition of recombinant human Nav1.5 late expressed in human HEK293 cells at 30 uM in presence of ATXII by automated Qpatch clamp assay relative to control; format: ADME, cell-based; conditions: HEK293 cells expressing recombinant human Nav1.5; method in brief: as §2
Streptococcus pyogenes = test: Antibacterial activity against Streptococcus pyogenes LSI-1235 assessed as reduction in bacterial growth by CLSI based broth microdilution method; format: functional
[8] = Permeability across apical to basolateral side in human Caco2 cells at 10 uM by LC-MS/MS analysis; format: ADME, cell-based; conditions: Caco-2, read-out: permeability
Staphylococcus aureus [9] = test: Antibacterial activity against cystic fibrosis patient isolate Staphylococcus aureus assessed as reduction in bacterial growth by CLSI based broth microdilution method; format: functional
Nav1.5 (late current) [10] = molecular target: T1, Nav1.5 (late current); test: Inhibition of recombinant human Nav1.5 late expressed in human HEK293 cells at 100 uM in presence of ATXII by automated Qpatch clamp assay relative to control; format: ADME, cell-based; conditions: HEK293 cells expressing recombinant human Nav1.5; method in brief: as §2
[11] = Cytotoxicity against human HepaRG assessed as reduction in cell viability at 100 uM incubated for 24 hrs by Cell-Titer Glo assay; format: cell-based; conditions: HepaRG cells, read-out: INH; method in brief: as §3
Staphylococcus aureus [12] = test: Antibacterial activity against Staphylococcus aureus harboring DNA gyrase D83N mutant assessed as reduction in bacterial growth by CLSI based broth microdilution method; format: functional
Method in brief: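 MIC against an isogenic NBTI-resistant daughter strain carrying a D83N substitution in DNA gyrase, originally selected under NBTI pressure from multidrug-resistant MRSA isolate 3527. CLSI broth microdilution was used, with values in µg/mL.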

[13] = molecular target: T2, Sodium channel protein type 5 subunit alpha; test: Activation of recombinant human Nav1.5 late expressed in human HEK293 cells assessed as activation of late current at 3 uM by automated Qpatch clamp assay relative to control; format: ADME, cell-based; conditions: hek293, 3 µM
Method in brief: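 Part of an eight-assay CiPA panel run in duplicate on an automated QPatch HT patch-clamp system at 3, 30 and 100 µM. Test compound came from a 30 mM DMSO stock. Records were filtered for seal quality, seal drop and current amplitude, and mean percent values are reported.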

[14] = molecular target: Sodium-dependent noradrenaline transporter (Homo sapiens) (UniProt P23975); test: Inhibition of recombinant human full length Norepinephrine transporter expressed in dog MDCK cells at 100 uM in presence of [125I]-RTI-55 incubated for 180 mins by scintillation counting method relative to control; format: cell-based; conditions: CHO-K1; method in brief: as §1
Sequence of Sodium-dependent noradrenaline transporter (Homo sapiens) (P23975 whole entry): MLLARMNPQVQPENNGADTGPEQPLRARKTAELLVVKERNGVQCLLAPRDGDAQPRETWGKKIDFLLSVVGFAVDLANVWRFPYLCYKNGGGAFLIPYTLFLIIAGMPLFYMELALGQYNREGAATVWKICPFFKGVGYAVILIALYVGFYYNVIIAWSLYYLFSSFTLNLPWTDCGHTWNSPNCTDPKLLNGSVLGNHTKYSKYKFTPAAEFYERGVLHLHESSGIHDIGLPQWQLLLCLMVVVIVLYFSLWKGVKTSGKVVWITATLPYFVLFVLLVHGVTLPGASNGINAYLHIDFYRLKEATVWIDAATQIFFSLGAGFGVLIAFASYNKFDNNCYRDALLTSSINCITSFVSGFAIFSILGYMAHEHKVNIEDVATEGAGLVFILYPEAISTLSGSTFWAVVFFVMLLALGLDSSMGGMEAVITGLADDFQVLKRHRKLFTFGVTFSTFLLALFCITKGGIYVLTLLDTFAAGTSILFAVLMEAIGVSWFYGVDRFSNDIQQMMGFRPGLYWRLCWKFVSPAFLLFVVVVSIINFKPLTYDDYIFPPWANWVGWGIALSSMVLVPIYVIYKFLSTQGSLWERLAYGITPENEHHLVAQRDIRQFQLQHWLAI

CYP2C9 = CYP2C9 (Homo sapiens, UniProt P11712); test: Inhibition of human liver microsome CYP2C9 at 10 uM in presence of NADPH incubated for 10 to 30 mins by LC-MS-MS analysis; format: ADME; conditions: human liver microsomes, time 10-30 min
Sequence of CYP2C9 (P11712 whole entry): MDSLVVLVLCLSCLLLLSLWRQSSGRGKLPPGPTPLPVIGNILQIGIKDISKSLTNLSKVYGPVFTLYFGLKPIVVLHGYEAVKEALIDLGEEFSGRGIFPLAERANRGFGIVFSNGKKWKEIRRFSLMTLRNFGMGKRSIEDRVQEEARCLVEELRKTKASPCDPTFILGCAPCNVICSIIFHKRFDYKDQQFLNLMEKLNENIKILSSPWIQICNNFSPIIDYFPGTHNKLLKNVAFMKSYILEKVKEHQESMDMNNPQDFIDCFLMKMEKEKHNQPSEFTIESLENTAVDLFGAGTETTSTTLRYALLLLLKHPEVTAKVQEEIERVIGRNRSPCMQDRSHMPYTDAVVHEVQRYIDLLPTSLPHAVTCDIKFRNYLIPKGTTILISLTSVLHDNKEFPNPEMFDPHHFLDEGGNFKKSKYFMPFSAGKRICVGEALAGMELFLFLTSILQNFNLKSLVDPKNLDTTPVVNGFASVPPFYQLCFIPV

[15] = Metabolic stability in human liver microsomes assessed as half life at 10 uM incubated for 5 mins followed by NADPH addition and measured upto 60 mins by LC-MS analysis; format: ADME, Microsome; conditions: time 65 min
[16] = Cytotoxicity against human HepaRG assessed as reduction in cell viability at 10 uM incubated for 24 hrs by Cell-Titer Glo assay; format: cell-based; conditions: HepaRG cells, read-out: INH; method in brief: as §3
CYP3A4 = CYP3A4 (Homo sapiens, UniProt P08684); test: Residual activity of human liver microsome CYP3A4 at 0.3 uM in presence of NADPH incubated for 10 to 30 mins by LC-MS-MS analysis; conditions: human liver microsomes
Staphylococcus aureus [17] = test: Antibacterial activity against Staphylococcus aureus ATCC 29213 assessed as reduction in bacterial growth by CLSI based broth microdilution method; format: functional
Staphylococcus aureus [18] = test: Antibacterial activity against Fluoroquinolone-resistant Staphylococcus aureus assessed as reduction in bacterial growth by CLSI based broth microdilution method; format: functional
CYP2C19 = CYP2C19 (Homo sapiens, UniProt P33261); test: Inhibition of human liver microsome CYP2C19 at 10 uM in presence of NADPH incubated for 10 to 30 mins by LC-MS-MS analysis; format: ADME; conditions: human liver microsomes, time 10-30 min

Question: For `COc1ccc2ncc(F)c(CC[C@@]3(O)CO[C@@H]4[C@@H](NCc5cc6c(cn5)OCCO6)CO[C@@H]43)c2n1`, which IC50 (Cytochrome P450 3A4) is on record?
Answer: > 10 µM

Question: And the IC50 [1]?
Answer: 7.4 µM

Question: And the MIC (Streptococcus pneumoniae)?
Answer: ≤ 0.12 µg/mL

Question: What about the inhibition [2] of the same compound?
Answer: 96%

Question: And the MIC (Staphylococcus aureus [3])?
Answer: 2 µg/mL (≈ 4.01 µM)

Question: And the inhibition at 3 µM (Nav1.5 (late current) [4])?
Answer: 4.3%

Question: What about the Activity [5] of the same compound?
Answer: 17%

Question: What about the cytotoxicity at 24 h, 0.01 µM [6] of the same compound?
Answer: 6%

Question: What about the inhibition at 30 µM (Nav1.5 (late current) [7]) of the same compound?
Answer: 19.1%

Question: And the MIC (Streptococcus pyogenes)?
Answer: ≤ 0.12 µg/mL

Question: What about the Papp A→B at 10 µM [8] of the same compound?
Answer: 10.8 ×10⁻⁶ cm/s

Question: And the MIC (Staphylococcus aureus [9])?
Answer: 2 µg/mL (≈ 4.01 µM)

Question: And the inhibition at 100 µM (Nav1.5 (late current) [10])?
Answer: 50.9%

Question: What about the cytotoxicity at 24 h, 100 µM [11] of the same compound?
Answer: 14%

Question: And the MIC (Staphylococcus aureus [12])?
Answer: 2 µg/mL (≈ 4.01 µM)

Question: And the Activity [13]?
Answer: 3.4%

Question: And the inhibition [14]?
Answer: 68%

Question: What about the inhibition at 10 µM (CYP2C9) of the same compound?
Answer: < 50%

Question: And the half-life at 10 µM [15]?
Answer: 6 min

Question: And the cytotoxicity at 24 h, 10 µM [16]?
Answer: 8%

Question: What about the residual activity at 0.3 µM (CYP3A4) of the same compound?
Answer: 89.9%

Question: What about the MIC (Staphylococcus aureus [17]) of the same compound?
Answer: 1 µg/mL (≈ 2.01 µM)

Question: And the MIC90 (Staphylococcus aureus [18])?
Answer: 2 µg/mL (≈ 4.01 µM)

Question: What about the inhibition at 10 µM (CYP2C19) of the same compound?
Answer: < 50%
